# The list is not random: actives were taken first. Their share in the collection is about 2.9%.
# SUMO Mot1 rescue – inhibitors of SUMOylation pathway: yeast Mot1-301 growth rescue | S. cerevisiae Mot1-301 growth rescue, ATP luminescence, 38.5C; percent above DMSO median, 100 means doubled | growth rescue, % at 18.8 µM | 1% of 320,000 active;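 active means every valid replicate shows activation above 250% relative to neutral control wells; inactive means the rest, any valid replicate at or below 250%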;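 further: OY570 slx delta 5 strain wells were the positive control but not used for scaling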
# SUMO HTRF inh – blocks human SUMOylation mediated by UBC9; 0.36% of 290,000 active; inhibition, % at 35 µM; P63279; HTRF SUMOylation assay, SAE1/SAE2 + UBC9, in vitro; AID 2006; in the data active means inhibition above about 50%, passing the limit was not always enough
# Target sequence (P63279 whole entry, looked up): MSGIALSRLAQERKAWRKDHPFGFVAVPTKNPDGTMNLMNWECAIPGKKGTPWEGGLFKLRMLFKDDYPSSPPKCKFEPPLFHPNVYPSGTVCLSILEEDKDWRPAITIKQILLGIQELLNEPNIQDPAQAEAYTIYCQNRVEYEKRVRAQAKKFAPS
# VIM-2 inhibitor – blocks Pseudomonas aeruginosa VIM-2 metallo-beta-lactamase; 0.89% of 290,000 active; purified VIM-2, nitrocefin hydrolysis, epi-absorbance fluorescence; inhibition, % at 5.6 µM; AID 1527;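 active means inhibition above the mean of all tested compounds plus 3 SD, cutoff set per screening run, cut at about 7.5% in these data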;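 further: red hydrolysis product quenches plate fluorescence so inhibitors raise well fluorescence; 0% = enzyme with DMSO and 100% = DMSO without enzyme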
# FID counter – counter-screen for HCV NS3 helicase inhibitors: DNA intercalator displacement | DNA fluorescent intercalator displacement, fluorescence | inhibition, % at 7.9 µM | 0.17% of 290,000 active | AID 1845; in the data active means inhibition above about 37%;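 further: 0% = vehicle and 100% = reference compound; higher means more ethidium bromide displaced from hairpin DNA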
# IMP-1 inh – inhibitors of Pseudomonas aeruginosa IMP-1 metallo-beta-lactamase; purified IMP-1, nitrocefin hydrolysis, epi-absorbance fluorescence; inhibition, % at 5.6 µM; 0.45% of 290,000 active;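 active means inhibition above the mean plus 3 SD of all compounds in the same screening run, cut at about 4.5% in these data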;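 further: 0% = IMP-1 with DMSO and 100% = DMSO wells lacking enzyme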
#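 System: Purified recombinant IMP-1 metallo-beta-lactamase enzyme | Measured by: Fluorescence quenching readout, ex 480/em 530 nm | Replication: Singlicate | Incubation: 15 min preincubation plus 25 min reaction at 25 °C | Evaluation: Percent inhibition from optical density relative to buffer-blank wells | Benchmarks: DMSO with and without IMP-1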
# NALP1 yeast inh – blocks the NALP1 inflammasome reconstituted in yeast | S. cerevisiae NALP1/ASC/caspase-1 growth, X-gal OD620, 72 h | inhibition, % at 10 µM | 0.61% of 280,000 active | AID 2071; in the data active means inhibition mostly above about 24%, no sharp cut-off; inactive means mostly below about 32%
# Mot1 SUMO dose – inhibits SUMO pathway, affecting Mot1-301 yeast growth; shares compounds with SUMO Mot1 rescue; S. cerevisiae Mot1-301 galactose growth, ATP luminescence, 24 h; -100 = growth of slx-deleted rescue strain; growth activity, percent, % at 42 µM; 2,300 tested, under 10 active;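 active means Signal drops as the depositor expects, and the fitted half-maximal dose is no more than ten times the top valid tested dose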;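 further: more negative values mean stronger growth rescue toward the control strain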
# Active calls of the source: *; x = no result shown; + = active, no number; ! = a repeat was not active.
SMILES,SUMO Mot1 rescue,SUMO HTRF inh,VIM-2 inhibitor,FID counter,IMP-1 inh,NALP1 yeast inh,Mot1 SUMO dose
O=C(COC(=O)CCN1C(=O)C2CC=CCC2C1=O)NCCc1ccc(F)cc1 (centres undefined),0,x,x,x,x,x,x
CC(=O)c1ccc(Oc2cc(C)nc(N3CCOCC3)n2)cc1,436*,3,1,-7,-1,24,1
N/C(Cn1cncn1)=N\NC(=O)c1ccc(Cl)cc1Cl,778*,11,-2,1,-3,15,1
Cn1c2ccccc2c2nnc(SCC(=O)Nc3cccc(C(=O)O)c3)nc21,8,10,5,-22,-2,8,x
N#CC1(CCCN2CCCCC2)c2ccccc2CCc2ccccc21,36,x,x,x,x,x,x
COc1ccc(-n2c(C(C)n3nc(C)c([N+](=O)[O-])c3C)n[nH]c2=S)cc1 (centres undefined),-10,-8,0,-6,-4,-18,x
Cc1ccccc1C(=O)NNC(=S)Nc1cccc(C(F)(F)F)c1,405*,-124,-2,-3,-2,21,0
COc1ccc(/C=N/NC(=O)CCC(=O)Nc2ccccc2)cc1OC,795*,0,-5,-7,-3,4,1
Cc1c(C(=O)NC(C)C)oc2c1-c1[nH]ncc1CC2,+,13,-1,-4,-2,-6,0
CCOC(=O)CCN(c1ccccc1)S(=O)(=O)c1ccc(-c2ccc(=O)[nH]n2)s1,588*,4,-2,-33,-1,5,0
O=C(Nc1ccc(OC(F)(F)F)cc1)c1ccc2ccccc2n1,645*,-9,-1,-3,0,2,-1
CCCOC(=O)c1c(-c2ccc(OC)cc2)oc2ccc(-c3ccc(OC)nc3)cc12,633*,12,1,-22,-2,-4,0
C=CCn1c(SCC(=O)N2CCCC2=O)nc2sc(CC)cc2c1=O,-3,x,x,x,x,x,x
CCCCCCCCCCOC(=O)Cn1c(COc2ccc(OC)cc2)[n+](C)c2ccccc21,563*!,17,-2,23,-3,22,-2
Cc1ccc2cc(C)c3nnc(SCc4ccc(C(=O)O)cc4)n3c2c1C,326,-13,-2,-40,-1,x,x
COc1cc(C(=O)N/N=C/c2ccccn2)cc(OC)c1OC,935*,25,-4,0,-1,-2,0
CN1CCN(C(=O)CCN2C(=O)/C(=C/c3ccccc3Cl)SC2=S)CC1,378*,6,-1,5,-2,7,-1
Fc1ccc(OCCCCCN2CCCC2)cc1,17,-6,0,-2,-2,-6,x
O=C(Nc1ccc(NC(=O)c2ccc(Cl)cc2Cl)cc1)c1ccc2c(c1)OCO2,7,4,-2,0,0,22,x
CCN1CCN(C(=O)c2ccc3nc(-c4ccccc4)c(-c4ccccc4)nc3c2)CC1,474*,8,1,15,-1,11,0
CCOc1ccc(NC(=O)CN2CCN(Cc3c(F)cccc3F)CC2)cc1,163,-3,-1,-22,-3,-2,x
COc1ccc(S(=O)(=O)c2nnn(-c3cccc(Cl)c3)c2N)cc1,x,-2,0,-13,-2,9,x
Cc1ncc(C(=O)O)c(C(=O)O)c1N,-4,13,-3,1,-1,24,x
COc1cccc2c(Nc3ccccc3C)cc(C)nc12,-11,8,0,6,-4,10,x
CCc1cc(=O)oc2c3c(cc(OCC(=O)NCc4cccnc4)c12)OC(C)(C)CC3,-15,35,3,-39,-6,12,x
SMILES,SUMO Mot1 rescue,SUMO HTRF inh,VIM-2 inhibitor,FID counter,IMP-1 inh,NALP1 yeast inh,Mot1 SUMO dose
O=C1CC(=O)C(n2cncn2)C(c2ccc(Cl)cc2Cl)C1 (centres undefined),+,0,-4,-36,-3,29,0
COC(=O)c1ccc2[nH]c(C(C)(C)O)c(C)c2c1,684*,8,-1,-6,-3,-6,0
CC(=O)N(C(C)=O)c1c(C#N)c(C)n(-c2ccccc2)c1C(=O)c1ccccc1,+,2,0,-19,-5,19,-1
CC(C(=O)NCCN1CCOCC1)(c1ccccc1)c1ccccc1,667*,5,-5,-1,-1,-7,0
Cc1nn(C(C)C(=O)N2CCc3ccccc32)c(C)c1[N+](=O)[O-] (centres undefined),5,12,-2,0,-2,16,x
CCOC(=O)C1CCN(S(=O)(=O)c2ccc3[nH]c(=O)c(=O)[nH]c3c2)CC1,-12,15,-2,1,-1,2,x
COc1ccc(OC)c(S(=O)(=O)N(C)CC(=O)Nc2ccccc2OC)c1,-3,-1,-2,-16,-1,x,x
Cc1cc(Cl)nc2ccc(Cc3ccc4nc(Cl)cc(C)c4c3)cc12,-1,10,0,-17,-3,-6,x
CCOC(=O)c1cnc2oc3ccccc3n2c1=O,+,-5,2,-1,-1,6,1
Cc1nc(C)n(CC(C)C(=O)N2CCN(S(=O)(=O)c3ccc(Cl)cc3)CC2)n1 (centres undefined),2,4,-2,-8,-3,-7,x
O=C(CN(CC1CCCO1)C(=O)CNS(=O)(=O)c1ccc(F)cc1)NCc1ccccc1 (centres undefined),886*,8,-2,-24,-2,11,0
C=CCN1C(=O)/C(=C\c2ccc(C)cc2)N=C1SCC(=O)NCCC,+,11,0,-19,1,8,0
COc1cc(/C=N/NC(=O)c2cccnc2)ccc1OCC(=O)N1CCOCC1,768*,14,-2,-7,-3,28,0
CCOC(=O)N1CCN(S(=O)(=O)c2ccc(C)c(C)c2)CC1,388*,9,2,-26,-2,28,0
COc1ccccc1N1CCN(C(=O)c2sc3ncnc(N4CCN(c5ccccn5)CC4)c3c2C)CC1,442*,-13,-1,-44,-1,-10,0
O=C(NCC1CCCCC1)c1ccc(F)cc1Cl,-5,-7,-3,-9,-4,-11,x
COc1ccc(C(=O)Nc2ccc(S(=O)(=O)N(C)c3ccccc3)cc2)cc1,35,x,x,x,x,x,x
CCCCCCCN1C/C=C\C(c2ccc(OC)cc2)N(Cc2ccc(F)cc2)C(=O)[C@H]1Cc1ccccc1 (some centres undefined),-11,-4,x,x,x,-27,x
O=C(O)c1ccc(N=Nc2c(O)ccc3ncccc23)cc1,11,19,1,-27,-10,-1,x
COc1ccc(-c2oc3ccc(-c4cc(OC)c(OC)c(OC)c4)cc3c2C(=O)c2ccc(OC)nc2)cc1,813*,-1,0,-12,-1,-6,0
CS(=O)(=O)N(CC(=O)N1CCCCCC1)Cc1ccc(Cl)cc1,589*,17,-2,-16,-4,4,0
O=C(Nc1cc(Cl)ccc1Oc1ccccc1)C1=COCCO1,12,x,x,x,x,x,x

# Screening results as filed in PubChem.
